Source: paper PMC7606109 (Acta Pharmaceutica Sinica. B, 2020)

Test: MTT cell toxicity assay
Format: cell-based
Settings: human, HeLa cells
Procedure, shortened: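 HeLa cells grown in DMEM with 10% heat-inactivated FBS and 1% penicillin/streptomycin, 5% CO2, 37 °C. Exponentially growing cells were seeded at 2–6 × 10^3 per well and left 24 h, then exposed to graded test compound concentrations for 48 h. MTT (5 mg/mL stock) was added for 2–4 h at 37 °C. Formazan was dissolved in DMSO and read at 492 nm. Mean ± SD, n = 3.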

In the case of `NS(=O)(=O)NCCNc1nonc1C(=NO)Nc1ccc(F)c(Br)c1` [Epa, Epacadostat], the IC50 at 48 h is reported as over 40 µM.
